ChEMBL document CHEMBL4130635, “2,4-Diaminoquinazolines as Dual Toll-like Receptor (TLR) 7/8 Modulators for the Treatment of Hepatitis B Virus” (J Med Chem, 2018)

What was measured:
[1] = target: T1, Toll-like receptor 7 (Homo sapiens) (UniProt Q9NYK1); test: Agonist activity at human TLR7 expressed in HEK293 cells assessed as induction of receptor activation incubated for 6 hrs by NF-kappaB-luciferase reporter gene assay; format: cell-based
T1 sequence (whole entry): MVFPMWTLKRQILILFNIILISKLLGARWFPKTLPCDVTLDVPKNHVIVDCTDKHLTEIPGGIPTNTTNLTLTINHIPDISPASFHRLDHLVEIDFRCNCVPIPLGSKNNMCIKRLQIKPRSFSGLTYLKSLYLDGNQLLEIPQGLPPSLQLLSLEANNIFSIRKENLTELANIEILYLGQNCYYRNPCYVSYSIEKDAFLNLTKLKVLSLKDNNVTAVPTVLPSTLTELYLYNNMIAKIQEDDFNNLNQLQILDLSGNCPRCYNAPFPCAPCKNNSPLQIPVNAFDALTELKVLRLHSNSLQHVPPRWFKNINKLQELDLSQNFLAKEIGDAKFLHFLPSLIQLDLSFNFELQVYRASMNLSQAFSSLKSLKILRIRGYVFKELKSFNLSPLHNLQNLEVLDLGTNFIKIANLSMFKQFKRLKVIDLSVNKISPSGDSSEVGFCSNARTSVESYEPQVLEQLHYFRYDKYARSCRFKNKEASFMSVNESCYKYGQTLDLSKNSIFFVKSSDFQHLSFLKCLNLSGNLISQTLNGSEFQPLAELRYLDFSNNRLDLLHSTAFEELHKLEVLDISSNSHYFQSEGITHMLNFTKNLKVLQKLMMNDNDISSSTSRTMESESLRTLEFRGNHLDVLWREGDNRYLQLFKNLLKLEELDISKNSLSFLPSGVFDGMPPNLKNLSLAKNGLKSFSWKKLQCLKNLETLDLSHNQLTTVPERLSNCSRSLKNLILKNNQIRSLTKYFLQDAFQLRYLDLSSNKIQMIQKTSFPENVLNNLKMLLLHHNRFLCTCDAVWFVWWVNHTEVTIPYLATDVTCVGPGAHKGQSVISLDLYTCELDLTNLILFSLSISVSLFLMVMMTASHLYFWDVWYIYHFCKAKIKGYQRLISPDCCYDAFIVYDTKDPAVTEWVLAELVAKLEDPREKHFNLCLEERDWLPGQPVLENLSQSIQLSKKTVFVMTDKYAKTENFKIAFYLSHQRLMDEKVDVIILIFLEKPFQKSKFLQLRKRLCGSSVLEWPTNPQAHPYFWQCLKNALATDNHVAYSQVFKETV
Procedure, shortened: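 HEK cell-based assay using a wild-type TLR7 expression vector; a parallel TLR8 vector construct served for selectivity. Results are expressed as lowest effective concentration (LEC), averaged over independent experiments where determined two or more times. A separate HEK 293 cytotoxicity (TOX) assay gave CC50 alongside.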

[2] = target: T2, Toll-like receptor 8 (Homo sapiens) (UniProt Q9NR97); test: Agonist activity at human TLR8 expressed in HEK293 cells assessed as induction of receptor activation incubated for 6 hrs by NF-kappaB-luciferase reporter gene assay; format: cell-based
T2 sequence (whole entry): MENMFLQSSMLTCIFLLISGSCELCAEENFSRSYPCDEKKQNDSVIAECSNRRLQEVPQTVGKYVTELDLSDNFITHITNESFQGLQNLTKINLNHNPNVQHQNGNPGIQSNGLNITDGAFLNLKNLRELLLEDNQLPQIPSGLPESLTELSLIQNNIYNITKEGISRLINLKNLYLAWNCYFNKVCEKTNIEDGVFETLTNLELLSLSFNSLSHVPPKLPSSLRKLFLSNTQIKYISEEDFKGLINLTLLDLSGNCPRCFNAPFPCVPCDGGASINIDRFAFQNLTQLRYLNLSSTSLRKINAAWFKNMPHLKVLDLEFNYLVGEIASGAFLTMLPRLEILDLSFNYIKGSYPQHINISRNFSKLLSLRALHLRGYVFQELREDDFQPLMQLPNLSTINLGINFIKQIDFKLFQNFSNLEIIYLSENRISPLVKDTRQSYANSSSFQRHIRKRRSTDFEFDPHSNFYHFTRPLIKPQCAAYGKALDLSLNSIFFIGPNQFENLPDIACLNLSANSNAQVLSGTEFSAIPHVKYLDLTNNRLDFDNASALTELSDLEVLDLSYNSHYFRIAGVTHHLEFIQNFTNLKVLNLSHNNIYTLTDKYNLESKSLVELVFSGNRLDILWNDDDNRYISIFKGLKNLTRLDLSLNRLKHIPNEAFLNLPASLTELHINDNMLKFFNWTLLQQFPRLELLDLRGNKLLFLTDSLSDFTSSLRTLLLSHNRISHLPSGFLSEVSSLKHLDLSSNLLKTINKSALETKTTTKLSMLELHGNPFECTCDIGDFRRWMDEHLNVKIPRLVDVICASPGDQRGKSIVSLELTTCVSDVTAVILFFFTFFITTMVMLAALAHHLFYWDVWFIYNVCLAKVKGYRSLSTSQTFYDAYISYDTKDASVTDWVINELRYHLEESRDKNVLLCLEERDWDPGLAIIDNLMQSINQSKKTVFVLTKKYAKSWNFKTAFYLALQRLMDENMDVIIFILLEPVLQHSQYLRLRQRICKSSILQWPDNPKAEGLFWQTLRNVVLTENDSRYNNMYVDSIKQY

[3] = Cytotoxicity against HEK293 cells assessed as reduction in cell viability after 6 hrs by ATP lite assay; format: cell-based; conditions: human
[4] = Metabolic stability in human liver microsomes assessed as compound metabolized at 1 uM after 15 mins; format: ADME, microsome; conditions: read-out: Drug metabolism
Procedure, shortened: (§1)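 Mouse (M) or human (H) liver microsomes incubated with compound at 1 μM; percent metabolized after 15 min.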

[5] = Metabolic stability in mouse liver microsomes assessed as compound metabolized at 1 uM after 15 mins; format: ADME, microsome; conditions: read-out: Drug metabolism; procedure, shortened: as §1
[6] = target: Voltage-gated inwardly rectifying potassium channel KCNH2 (Homo sapiens, UniProt Q12809); test: Inhibition of radioligand binding to human ERG expressed in HEK293 cell membranes by scintillation counting method
Sequence of Voltage-gated inwardly rectifying potassium channel KCNH2 (Q12809 whole entry): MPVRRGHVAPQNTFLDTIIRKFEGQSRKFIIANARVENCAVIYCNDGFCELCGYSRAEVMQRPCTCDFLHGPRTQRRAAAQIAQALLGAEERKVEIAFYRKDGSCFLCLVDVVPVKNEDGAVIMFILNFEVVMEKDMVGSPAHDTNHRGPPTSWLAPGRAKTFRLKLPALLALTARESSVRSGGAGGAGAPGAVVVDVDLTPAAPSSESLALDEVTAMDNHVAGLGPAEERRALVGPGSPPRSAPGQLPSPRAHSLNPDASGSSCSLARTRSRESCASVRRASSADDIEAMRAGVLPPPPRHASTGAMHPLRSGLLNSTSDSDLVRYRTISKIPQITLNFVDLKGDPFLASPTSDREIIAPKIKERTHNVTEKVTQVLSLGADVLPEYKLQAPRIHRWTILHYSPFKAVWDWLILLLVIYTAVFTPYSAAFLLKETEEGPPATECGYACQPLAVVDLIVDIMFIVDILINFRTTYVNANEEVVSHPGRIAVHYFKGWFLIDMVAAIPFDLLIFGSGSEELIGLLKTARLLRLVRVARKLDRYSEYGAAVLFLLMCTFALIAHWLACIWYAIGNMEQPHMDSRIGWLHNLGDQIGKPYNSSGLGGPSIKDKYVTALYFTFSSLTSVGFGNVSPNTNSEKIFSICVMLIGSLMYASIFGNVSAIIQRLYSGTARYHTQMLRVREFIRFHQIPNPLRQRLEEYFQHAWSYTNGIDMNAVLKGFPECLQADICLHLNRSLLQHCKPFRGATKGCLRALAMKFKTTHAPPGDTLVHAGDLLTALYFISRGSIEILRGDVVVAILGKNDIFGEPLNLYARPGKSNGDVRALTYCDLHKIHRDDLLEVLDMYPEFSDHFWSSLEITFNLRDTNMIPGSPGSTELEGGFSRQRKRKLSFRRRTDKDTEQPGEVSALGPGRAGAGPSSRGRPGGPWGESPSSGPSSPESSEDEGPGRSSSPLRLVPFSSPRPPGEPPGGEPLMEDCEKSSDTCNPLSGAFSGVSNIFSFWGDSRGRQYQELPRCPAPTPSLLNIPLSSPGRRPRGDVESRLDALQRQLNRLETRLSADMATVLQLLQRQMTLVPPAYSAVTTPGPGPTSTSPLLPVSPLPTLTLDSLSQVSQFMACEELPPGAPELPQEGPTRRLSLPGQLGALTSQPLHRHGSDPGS

[7] = target: T1, Toll-like receptor 7 (Homo sapiens); test: Agonist activity at TLR7 in human PBMC assessed as suppression of HCV replicon replication in human HuH7 luc/neo cells harboring RNA encoding bicistronic expression construct comprising wild type HCV type 1b NS3-NS5B regions exposed to conditioned media from compound treated PBMCs after 24 hrs by luciferase reporter gene assay; format: cell-based
Procedure, shortened: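 Human PBMCs were incubated with compound. Their medium was then transferred onto an HCV replicon system, so the antiviral read-out reflects interferon and cytokines the PBMCs induced. Values are reported as lowest effective concentration (LEC), averaged when determined in two or more independent experiments.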

HepG2 = test: Cytotoxicity against human HepG2 cells; format: cell-based

SMILES	MEC [1] [µM]	MEC [2] [µM]	CC50 at 6 h [3] [µM]	metabolised at 0.25 h, 1 µM [4] [%]	metabolised at 0.25 h, 1 µM [5] [%]	IC50 [6] [µM]	MEC [7] [µM]	EC20 (HepG2) [µM]
CCC[C@@H](CCO)Nc1nc(N)nc2ccc(F)cc12	1.05	0.42	> 24	22	47			
CCCC[C@@H](CCO)Nc1nc(N)nc2ccc(C)cc12	0.44	0.25	> 24	24	99	5.4	0.14	
CCCCNc1nc(N)nc2ccccc12	0.16	0.06	> 24				0.03	
CCCC[C@@H](CCO)Nc1nc(N)nc2c(F)cccc12	0.11	0.16	> 24	76	98	4.47	0.05	
CC[C@@H](CO)Nc1nc(N)nc2ccccc12	3.9	0.19	> 24				2.3	
CCCC[C@@H](CCO)Nc1nc(N)nc2cccc(C)c12	0.14	0.06	> 24	67	82	0.6	0.02	
CCC[C@@H](CCO)Nc1nc(N)nc2cc(C)ccc12	0.06	0.05	> 24	44	87	8.1	0.39	
CC(C)C[C@@H](CCO)Nc1nc(N)nc2ccccc12	1.83	0.69	> 24				0.55	
CC(C)C[C@@H](CO)Nc1nc(N)nc2ccccc12	3.18	0.45	> 24				0.71	
CCCC[C@H](CO)Nc1nc(N)nc2ccccc12	22.5	0.05	> 24				0.16	
CCCC[C@@H](CCO)Nc1nc(N)nc2cccc(F)c12	0.34	0.1	> 24	87	25	> 10	0.06	13.2
CCC[C@@H](CCO)Nc1nc(N)nc2cccc(C)c12	0.22	0.14	> 24	44	88	5.5		
CC[C@H](C)[C@@H](CO)Nc1nc(N)nc2ccccc12	1.34	0.08	> 24				0.14	
CCCC[C@@H](CCO)Nc1nc(N)nc2ccccc12	0.08	0.08	> 24	45	82	2.7	0.02	
CCC[C@H](CO)Nc1nc(N)nc2ccccc12	> 25	0.57	> 24				2.36	
CCC[C@@H](CO)Nc1nc(N)nc2ccccc12	0.46	0.01	> 24				0.04	
CCCC[C@@H](CCO)Nc1nc(N)nc2cc(C)ccc12	0.03	0.06	> 24	70	98	1.8	0.02	
CCCC[C@@H](CCO)Nc1nc(N)nc2ccc(OC)cc12	1.85	2.81	> 24	25	97	6	0.88	
CCC[C@@H](CCO)Nc1nc(N)nc2ccc(C)cc12	0.54	0.45	> 24	21	97	7.2	0.39	
CCCC[C@@H](CO)Nc1nc(N)nc2ccccc12	0.24	0.02	> 24				0.04	
CCC[C@@H](CCO)Nc1nc(N)nc2cc(F)ccc12	0.11	0.04	> 24	13	100	9.1	4.8	
CCCC[C@@H](CCO)Nc1nc(N)nc2cc(F)ccc12	0.04	0.03	> 24	39	91		0.04	
CCC[C@@H](CCO)Nc1nc(N)nc2ccc(OC)cc12	11.8	2.97	> 24					
CCCC[C@@H](CCO)Nc1nc(N)nc2cc(OC)ccc12	0.16	0.16	> 24	37	80		0.04	
CCC[C@@H](CCO)Nc1nc(N)nc2ccccc12	0.2	0.11	> 24	23	72	6.8	0.38	
CCC[C@@H](CCO)Nc1nc(N)nc2cccc(F)c12	0.22	0.02	> 24	62	47	8.9		
CCCC[C@@H](CCO)Nc1nc(N)nc2ccc(F)cc12	1.59	0.42	> 24	33	63	5.8	0.37	
